Experiment [1] concerns MOLT-4. Description: (§1) Cytotoxicity against human MOLT4 cells after 96 hrs by Hoechst-staining based nuclei image analysis. In kind it is functional.
For experiment [2], the system named is LOX IMVI. Description: Cytotoxicity against human LOXIMVI cells after 96 hrs by Hoechst-staining based nuclei image analysis. It counts as functional.
The subject of experiment [3] is RPMI-8226. Description: Cytotoxicity against human RPMI8226 cells at 1 to 10 uM after 72 hrs by Alamar Blue viability assay. In kind it is functional, cell-based.
For experiment [4], the system named is MOLT-4. Description: Cytotoxicity against human MOLT4 cells at 1 to 10 uM after 72 hrs by Alamar Blue viability assay. In kind it is functional, cell-based. Background: The colour change of resazurin is a common sign of viable cells or microbes.
In experiment [5] the test system is LOX IMVI. Kind of experiment: Cytotoxicity against human LOXIMVI cells at 1 to 10 uM after 72 hrs by Alamar Blue viability assay. It counts as functional, cell-based.
For experiment [6], the system named is RPMI-8226. Kind of experiment: (§2) Cytotoxicity against human RPMI8226 cells after 96 hrs by Hoechst-staining based nuclei image analysis. In kind it is functional.
Experiment [7] relates to SR. Description: Cytotoxicity against human SR cells after 96 hrs by Hoechst-staining based nuclei image analysis. In kind it is functional.
Experiment [8] concerns CCRF-CEM. Description: Cytotoxicity against human CCRF-CEM cells at 1 to 10 uM after 72 hrs by Alamar Blue viability assay. It counts as functional, cell-based.
Experiment [9] deals with SR. Kind of experiment: Cytotoxicity against human SR cells at 1 to 10 uM after 72 hrs by Alamar Blue viability assay. It counts as functional, cell-based.
Experiment [10] can be described thus: as §1. In kind it is functional. The following applies: MOLT-4, 96 h.
Experiment [11] addresses T1, Caspase-1 (Homo sapiens, UniProt P29466).
T1 sequence (P29466 whole entry): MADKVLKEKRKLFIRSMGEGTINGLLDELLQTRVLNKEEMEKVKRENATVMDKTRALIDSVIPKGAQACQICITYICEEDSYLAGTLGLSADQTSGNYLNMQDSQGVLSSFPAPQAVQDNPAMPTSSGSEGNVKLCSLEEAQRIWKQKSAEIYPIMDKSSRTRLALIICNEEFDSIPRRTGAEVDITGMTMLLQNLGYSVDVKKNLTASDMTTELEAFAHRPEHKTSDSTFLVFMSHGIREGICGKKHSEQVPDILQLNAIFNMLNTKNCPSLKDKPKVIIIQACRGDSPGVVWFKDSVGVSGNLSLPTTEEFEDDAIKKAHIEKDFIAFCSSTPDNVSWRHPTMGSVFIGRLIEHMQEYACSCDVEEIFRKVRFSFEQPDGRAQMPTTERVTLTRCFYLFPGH
Description: Inhibition of caspase-1 (unknown origin).

In experiment [12] the test system is THP-1. Kind of experiment: Antiinflammatory activity in human THP1 cells assessed as suppression of LPS and TiO2-induced IL-6 production at 10 uM after 24 hrs by induced inflammasome assay. In kind it is functional, cell-based. The essentials: (§3)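 THP-1 cells stimulated with bacterial LPS plus titanium dioxide (TiO2) to drive proinflammatory cytokine output and NLRP3 inflammasome assembly. Compounds were added to the induced cells, and IL-6, IL-33, TNF-α and IL-1β production was then measured.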

Experiment [13] deals with SR. Description: Cytotoxicity against human SR cells after 72 hrs by Alamar Blue viability assay. In kind it is functional.
A short description of experiment [14]: (§4) Antiinflammatory activity in human THP1 cells assessed as suppression of LPS and TiO2-induced TNF-alpha production at 10 uM after 24 hrs by induced inflammasome assay. In kind it is functional, THP-1. The essentials:
as §3

Experiment [15] is described as follows: (§5) Antiinflammatory activity in human THP1 cells assessed as suppression of LPS and TiO2-induced IL-1beta production at 10 uM after 24 hrs by induced inflammasome assay. In kind it is functional, THP-1. The procedure, abridged:
as §3

Experiment [16] deals with THP-1. Description: Antiinflammatory activity in human THP1 cells assessed as suppression of LPS and TiO2-induced IL-33 production at 10 uM after 24 hrs by induced inflammasome assay. It counts as functional, cell-based. The procedure, abridged:
as §3

Experiment [17] concerns CCRF-CEM. Description: Cytotoxicity against human CCRF-CEM cells after 96 hrs by Hoechst-staining based nuclei image analysis. In kind it is functional.
Experiment [18] is described as follows: Cytotoxicity against human LOXIMVI cells after 72 hrs by Alamar Blue viability assay. In kind it is functional. The following applies: LOX IMVI.
The nature of experiment [19]: as §2. In kind it is functional. To be noted: RPMI-8226, 96 h.
The test system of experiment [20] is CCRF-CEM. Kind of experiment: Cytotoxicity against human CCRF-CEM cells after 72 hrs by Alamar Blue viability assay. It counts as functional.
The target of experiment [21] is Stromelysin-1 (Homo sapiens, UniProt P08254). Kind of experiment: Inhibition of MMP-3 (unknown origin).
Experiment [22] in a line: Cytotoxicity against human RPMI8226 cells after 72 hrs by Alamar Blue viability assay. It counts as functional. To be noted: RPMI-8226, 72 h.
In experiment [23] the test system is Y79. Description: Cytotoxicity against human Y79 cells after 96 hrs by Hoechst-staining based nuclei image analysis. It counts as functional, cell-based. The following applies: Y79, 96 h.
The test system of experiment [24] is Y79. Kind of experiment: Cytotoxicity against human Y79 cells after 72 hrs by Alamar Blue viability assay. It counts as functional, cell-based. The following applies: Y79, 72 h.
A short description of experiment [25]: Cytotoxicity against human MOLT4 cells after 72 hrs by Alamar Blue viability assay. In kind it is functional. To be noted: MOLT-4, 72 h.
Experiment [26] relates to THP-1. Description: Antiinflammatory activity in human THP1 cells assessed as suppression of LPS and TiO2-induced IL-1beta production at 100 uM after 24 hrs by induced inflammasome assay. It counts as functional, cell-based. The essentials:
as §3

Experiment [27] deals with THP-1. Kind of experiment: Antiinflammatory activity against human THP1 cells assessed as suppression of LPS and TiO2-induced TNF-alpha production at 100 uM after 24 hrs by induced inflammasome assay. It counts as functional, cell-based. The essentials: as §3
Experiment [28] relates to THP-1. The description is as §4. In kind it is functional. The essentials:
as §3

The subject of experiment [29] is THP-1. The description is as §5. In kind it is functional. The essentials: as §3
The test system of experiment [30] is THP-1. Description: Antiinflammatory activity against human THP1 cells assessed as suppression of LPS and TiO2-induced IL-33 production at 100 uM after 24 hrs by induced inflammasome assay. It counts as functional, cell-based. The essentials: as §3
For experiment [31], the system named is THP-1. Kind of experiment: Antiinflammatory activity against human THP1 cells assessed as suppression of LPS and TiO2-induced IL-6 production at 100 uM after 24 hrs by induced inflammasome assay. In kind it is functional, cell-based. The essentials:
as §3

Results on 4 compounds are retold here after ChEMBL document CHEMBL3758076, “Azaphilones from an Acid Mine Extremophile Strain of a Pleurostomophora sp” (J Nat Prod, 2015).

Calls of active or inactive are those of the source. The rule behind the calls is not given here.

As a reminder, the GI50 is the concentration giving 50% growth inhibition. Lower therefore signals greater sensitivity of the cells. A word on the IC50: it is the midpoint of a concentration-inhibition curve. A low value points to greater potency.

Sequence of Stromelysin-1 (P08254 whole entry): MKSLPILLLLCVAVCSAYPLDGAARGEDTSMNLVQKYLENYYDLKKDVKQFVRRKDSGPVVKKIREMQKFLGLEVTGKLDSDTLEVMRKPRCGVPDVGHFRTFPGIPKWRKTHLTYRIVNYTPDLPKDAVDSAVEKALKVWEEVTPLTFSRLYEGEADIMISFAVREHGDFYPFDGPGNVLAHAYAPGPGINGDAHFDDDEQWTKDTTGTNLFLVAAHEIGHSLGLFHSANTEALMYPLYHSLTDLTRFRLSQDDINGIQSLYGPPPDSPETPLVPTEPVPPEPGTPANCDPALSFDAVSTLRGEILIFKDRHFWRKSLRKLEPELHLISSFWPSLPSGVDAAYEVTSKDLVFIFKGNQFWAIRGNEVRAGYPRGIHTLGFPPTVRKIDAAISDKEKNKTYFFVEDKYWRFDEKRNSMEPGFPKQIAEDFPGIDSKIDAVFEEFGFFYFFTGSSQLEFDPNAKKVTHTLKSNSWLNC

Regarding `CCCCCCCCCC(=O)C[C@@H]1C2=COC(C[C@H](C)O)=CC2=CC(=O)[C@]1(C)O`, the result in experiment [1], in [2], in [3], in [4], in experiment [5] and in [6] was inactive. The outcome in [7], in [8] and in experiment [9] was inactive.
In the case of `CCCCCCCCCC(=O)[C@@]12O[C@@]13C1=COC(C[C@H](C)O)=CC1=CC(=O)[C@]3(C)OC2=O`, the GI50 in [10], in experiment [13], in [18], in experiment [19], in experiment [7] and in experiment [22] was 10 µM throughout. Further, the GI50 in experiment [25] came to 10 µM. The IC50 in [11] was 25 µM; in [21], 15 µM; in experiment [23], 1.1 µM; in [24] it was 1.1 µM. The outcome in experiment [12] and in [16] was Active. Besides, the Activity in [14] and in [15] was 95% throughout. In addition, the GI90 in experiment [17] and in experiment [20] was 10 µM in each case.
In the case of `CCCCCCCCCC(=O)C1=C2C=C3C=C(C[C@H](C)O)N(CCO)C=C3C(=O)[C@]2(C)OC1=O`, the IC50 is 50 µM in experiment [11] and 45 µM in experiment [21].
Regarding `CCCCCCCCCC(=O)[C@@H]1C(=O)O[C@@]2(C)C(=O)C=C3C=C(C[C@H](C)O)OC=C3[C@@H]12`, the outcome in experiment [1], in experiment [12], in experiment [2], in experiment [28], in experiment [3] and in experiment [4] was inactive. The outcome in experiment [29], in experiment [16], in experiment [5], in experiment [6], in [7] and in experiment [8] was inactive. Also, the result in experiment [9] was inactive. Further, the outcome in experiment [26], in experiment [27], in experiment [30] and in experiment [31] was Active. The 50% inhibitory concentration (IC50) in experiment [11] was 150 µM; in experiment [21], 130 µM.
